Screening results as filed in PubChem.
MC4R ag barr – activates human MC4R beta-arrestin recruitment; U2OS MC4R beta-arrestin complementation, luminescence; percent of melanotan II response, DMSO zero; activation, % at 8.9 µM; actives 0.98% (n = 360,000);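 active = activation above a per-plate cutoff, the mean activation of sample wells on that plate plus 3 SD, cut at about 8% in these data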
MC4R antag cAMP – antagonists of human melanocortin 4 receptor (MC4R) | AID 540295 | actives 0.48% (n = 360,000) | P32245 | inhibition, % at 6.5 µM | MC4R-expressing cells, MTII-stimulated cAMP, LANCE TR-FRET;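 active = inhibition above its plate's cutoff, the mean of tested wells on that plate plus 3 SD, cut at about 29% in these data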;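 note: 0% = Melanotan II alone and 100% = Melanotan II plus saturating MCL0020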
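Test system: U2OS cells stably expressing human melanocortin 4 receptor (MC4R); also added: Melanotan II challenge; compound: 6.5 µM single dose; timing: 30-min compound preincubation, 1-h Melanotan II challenge, 1-h detection, room temperature; signal: Eu-cAMP/anti-cAMP TR-FRET, emission 671 nm; repeats: one well per compound, no replicates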
HTR5A inv ag – counter-screen for OPRM1-OPRD1 inverse agonists: human HTR5A inverse agonism | HTR5A cell line, luminescence | inhibition, % at 9.3 µM | actives 0.083% (n = 340,000); in the data active = inhibition mostly above about 23%, no sharp cut-off; inactive = mostly below about 18%;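 note: 0% = cells with DMSO and 100% = no-cell wells with DMSO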
OPRM1-OPRD1 ag – agonists of human mu-delta opioid receptor heterodimerization; actives 0.3% (n = 340,000); activation, % at 9.3 µM; AID 504326; P35372+P41143; cells, OPRM1-OPRD1 heterodimerization, luminescence; in the data active = activation above about 18%;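 note: 0% = vehicle-treated cells and 100% = reference agonist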
HTR5A ag ctr – HTR5A agonism, opioid heterodimer counter-screen; HTR5A agonist assay, luminescence, cell-based; activation, % at 9.3 µM; P47898; actives 0.61% (n = 340,000); in the data active = activation mostly above about 9.5%, no sharp cut-off; inactive = mostly below about 7.6%;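 note: 0% = cells with vehicle only and 100% = reference agonist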
MOR-DOR inv ag – inverse agonist of human OPRM1-OPRD1 heterodimerization | inhibition, % at 9.3 µM | cell-based MOR-DOR heterodimer luminescence, inverse agonism | actives 0.21% (n = 340,000) | P35372+P41143; in the data active = inhibition above about 22%, passing the limit was not always enough;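 note: 0% = cells with DMSO and 100% = wells without cells with DMSO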
* marks the source's active call; other numbers are inactive results; x = not tested or not shown. Shown are actives, neighbours in structure and some others; about 2.4% of the full set was active somewhere.

SMILES	MC4R ag barr	MC4R antag cAMP	HTR5A inv ag	OPRM1-OPRD1 ag	HTR5A ag ctr	MOR-DOR inv ag
N#CCCN(C(=O)COC(=O)CCc1nc2ccccc2c(=O)[nH]1)c1ccc(F)cc1	2	-6	-38	-1	10*	7
O=C(N[C@@H](Cc1ccccc1)C(=O)OCc1ccccc1)c1nc[nH]c1C(=O)N1CCN(c2ccccc2)CC1	-1	15	-32	3	13*	-16
Cc1ccc2nc3c(cc(S(=O)(=O)c4ccccc4)c(=N)n3C3CCCC3)c(=O)n2c1	0	4	6	-1	-2	5
O=C(NCCN1CCN(c2ccccc2)CC1)Nc1ccc(Cl)cc1	9.2*	5	9	4	-3	-18
O=C(CNC(=O)/C(=C\c1ccc(F)cc1)NC(=O)c1ccccc1)OCc1ccccc1	0	44*	-8	1	7	-4
CCC(=O)N1CCc2cc(S(=O)(=O)NCCC(=O)NCc3ccccc3OC)ccc21	-3	4	-5	-2	11*	9
CCN1C(=O)C(CC(=O)Nc2ccc(F)cc2)N(Cc2ccco2)C1=S (stereo not drawn)	1	7	6	-3	-3	13
CCn1cc(C(=O)N[C@H](C(=O)NCCCO)C(C)C)c(=O)c2cc3c(cc21)OCO3	-1	11	-5	-1	1	5
Cc1cc(OCC(=O)NCCCn2ccnc2)c2c(C)cc(=O)oc2c1	0	0	2	-3	-2	17
O=C(Nc1nccs1)c1sc2cc(Cl)ccc2c1Cl	10*	1	-12	1	4	-4
CS(=O)(=O)c1nc(-c2ccccc2)cc(-c2ccccc2)c1C#N	-2	30*	-13	2	2	-11
COc1cc(OC)c(C2SCCN2S(=O)(=O)c2ccc(F)cc2)cc1OC (stereo not drawn)	3	0	-36	-1	-1	4
CC(C)n1nc(C(=O)OCC(=O)c2c[nH]c3ccccc23)c2ccccc2c1=O	1	-4	-32	3	10*	-17
CC1(C)Cc2c(c(=S)nc(-c3ccccc3)n2Cc2cccnc2)CO1	2	14	4	-2	-1	11
CC(C)C[C@H](CO)N(Cc1ccccc1)S(=O)(=O)N(Cc1ccccc1)[C@@H](CO)CC(C)C	-1	21	-20	9	2	-49
Cc1ccc(C(=O)O)cc1-c1ccc(/C=C2\SC(=O)N(CC(=O)Nc3ccccc3)C2=O)o1	0	32*	4	-1	-1	4
O=C(Nc1ccncc1)Nc1cccc(C(F)(F)F)c1	0	1	-53	4	10*	-12
C#CCOCCOCCOCCNc1nc(N2CCOCC2)nc(N2CCN(C(=O)CCCCCCCCCCNC(=O)[C@@H](CCSC)n3cc(CCO)nn3)CC2)n1	0	6	-2	0	14*	2
NNC(=O)Nc1cccc(C(F)(F)F)c1	0	0	-2	-2	1	7
COc1ccc(C(=O)Oc2ccc3oc(=O)sc3c2)cc1	13*	-5	3	2	6	-9
CC(C)(C)C(=O)CSc1nc(N)cc(=O)[nH]1	0	11	-6	-1	4	7
CC(C)CNC(=O)COC(=O)c1c2c(nc3ccccc13)/C(=C/c1cccs1)CC2	9.5*	17	0	1	4	-7
CCOC(=O)C1C(C(=O)OC)=C(C(=O)OC)c2ccccc2N1S(=O)(=O)C(F)(F)F (stereo not drawn)	0	-1	-9	-3	2	14
Nc1nc(Cl)cc(Oc2ccc([N+](=O)[O-])cc2)n1	4	22	3	1	-1	-6
C=CCN(c1ccccc1)S(=O)(=O)c1cccc(C(=O)Nc2ncccc2C)c1	-1	4	1	-1	0	4
COc1ccc(CC(=O)N(CCC2=CCCCC2)c2c(N)n(Cc3ccccc3)c(=O)[nH]c2=O)cc1	1	7	x	x	x	x
Fc1ccc(NC(=S)NNc2ncc(C(F)(F)F)cc2Cl)c(F)c1	-7	27	39*	-10	-15	56*
CC(C)CN(C(=O)C1CCCO1)c1c(N)n(CC(C)C)c(=O)[nH]c1=O (stereo not drawn)	0	6	-8	-2	1	13
COc1ccc(/C=N/N(C)C2=NCCN2)c(OC)c1OC	0	2	-3	-2	1	14
